rCAG RNA binder: binds r(CAG) RNA repeats; r(CAG) RNA repeat, TO-PRO-1 dye displacement fluorescence; inhibition, % at 3 µM; hit rate 1.3% among 370,000; AID 651821;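 active = inhibition above the plate cutoff, the mean of all test compounds on that plate plus 3 SD, cut at about 35% in these data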;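 also: higher means more dye released from RNA so lower well fluorescence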
PG9 Ab binder: binds the HIV-1 gp120 antibody PG9; TR-FRET gp120-PG9 antibody binding; inhibition, % at 6.7 µM; hit rate 0.43% among 360,000; in the data active = inhibition above about 8.5%
NR2E3 ag-1: agonists of human nuclear receptor NR2E3 | inhibition of corepressor binding, % at 4.78 µM | GST-NR2E3/biotin-RetCOR TR-FRET, 1536-well | AID 2300 | hit rate 0.12% among 320,000;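 active = percent inhibition above the cutoff of mean plus 3 SD of all tested compounds, set per screening campaign, cut at about 20% in these data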
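Material: NR2E3–RetCOR corepressor complex | Quantity: 1.35 nM GST-tagged NR2E3 final | Schedule: 5 h at 4 °C | Replication: Singlicate compound wells | Reagent: RetCOR corepressor, biotinylated, 7 nM | Controls: Biotin wells as high control, 0.6% DMSO wells as low control | Signal: TR-FRET, Eu(K)-anti-GST donor, streptavidin-D2 acceptor, ex 340, em 617/671 nm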
NR2E3 ag-2: agonists of human NR2E3 nuclear receptor; CHO-S Gal4-NCOR/VP16-NR2E3 two-hybrid, luciferase; inhibition of corepressor binding, % at 3.98 µM; hit rate 0.35% among 360,000; AID 602229;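 active = inhibition above the mean of all tested compounds plus 3 SD, cut at about 70% in these data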;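 also: higher means lower luciferase signal from less NR2E3 corepressor binding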
Rev-erbA mod: modulators of human Rev-erb alpha DNA binding; activity, % at 10 µM; hit rate 0.79% among 370,000; Rev-erbα–FITC-DNA binding, fluorescence polarization, 90 min;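 active = activity above about 14%, limit read from the data; passing the limit was not always enough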
Target sequence (P20393 whole entry, looked up): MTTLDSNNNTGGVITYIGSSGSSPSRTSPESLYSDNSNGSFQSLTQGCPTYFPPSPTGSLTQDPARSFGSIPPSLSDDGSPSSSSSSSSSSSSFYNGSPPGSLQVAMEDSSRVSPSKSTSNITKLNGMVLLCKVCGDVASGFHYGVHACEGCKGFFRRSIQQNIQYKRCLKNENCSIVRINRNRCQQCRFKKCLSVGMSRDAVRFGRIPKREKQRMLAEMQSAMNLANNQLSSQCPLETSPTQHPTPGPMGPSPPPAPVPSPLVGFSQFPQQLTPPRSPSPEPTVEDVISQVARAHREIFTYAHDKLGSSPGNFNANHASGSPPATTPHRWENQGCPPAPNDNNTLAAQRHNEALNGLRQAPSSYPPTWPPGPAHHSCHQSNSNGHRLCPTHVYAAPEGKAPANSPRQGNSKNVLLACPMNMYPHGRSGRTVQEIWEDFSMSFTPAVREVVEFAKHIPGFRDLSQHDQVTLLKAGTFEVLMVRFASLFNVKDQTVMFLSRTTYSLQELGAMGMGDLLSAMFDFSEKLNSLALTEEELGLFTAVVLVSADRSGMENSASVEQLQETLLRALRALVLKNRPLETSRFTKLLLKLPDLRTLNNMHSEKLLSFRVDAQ
rCAG binder conf: r(CAG) RNA repeat binding, confirmation; hit rate 70% among 4,300; inhibition, % at 3 µM; shares compounds with rCAG RNA binder; TO-PRO-1 dye displacement fluorescence; AID 652065;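 active = inhibition above a per-plate cutoff, the mean inhibition of sample wells plus 3 SD, cut at about 35% in these data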;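 also: loss of TO-PRO-1 fluorescence as compound displaces dye from 1x1 AA loop RNA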
dCAG dye counter: counter-screen for rCAG RNA binders: DNA CAG dye complex inhibitors; inhibition, % at 3 µM; d(CAG) DNA oligo TO-PRO-1 dye displacement, fluorescence; hit rate 94% among 4,300; AID 652068; shares compounds with rCAG RNA binder;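 active = inhibition above its plate's cutoff, the mean test-well inhibition plus 3 SD, cut at about 4.8% in these data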;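 also: hits displace the dye from DNA and so lower well fluorescence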
Hits are given with their value; . = inactive; / = not tested or not shown. Hits are enriched below; roughly 2.6% of the tested compounds scored in any of these assays.

SMILES	rCAG RNA binder	PG9 Ab binder	NR2E3 ag-1	NR2E3 ag-2	Rev-erbA mod	rCAG binder conf	dCAG dye counter
O=C(O)c1ccccc1-c1ccc(C=c2sc3nc4cc(Br)cnc4n3c2=O)o1	81.5	.	/	.	.	72.0	38.6
COc1cc(/C=N/NC(=O)c2ccccc2NS(=O)(=O)c2cccs2)ccc1O	43	.	/	.	.	.	9.4
O=S1(=O)CC(N2CCN(CC3CC3)CC2)CN1Cc1ccccc1 (stereo not given)	.	.	/	.	.	/	/
CCOc1ccc(-n2c(SCC(=O)Nc3ccc(Br)cc3)nc3n[nH]c(C)c3c2=N)cc1	.	.	.	.	.	/	/
Cc1cc(NS(=O)(=O)c2ccc(NC(=O)/C=C/c3cccc(Cl)c3)cc2)no1	61.3	.	.	.	.	49.4	17.3
CN(CCOc1ccccc1)C(=O)CCc1nc2sc3c(c2c(=O)[nH]1)CCCC3	.	.	.	.	.	/	/
Cc1ccccc1-c1ccc2c(c1)[C@@H]1C[C@H](N(C)S(=O)(=O)c3ccc(Cl)cc3)[C@H]([C@H](C)O)CN1CC2	.	.	/	/	.	/	/
COc1ccc(C(=O)NC(=S)NC2CCSC2=O)cc1 (stereo not given)	.	.	.	.	.	/	/
Nc1nc2c(c(=O)[nH]1)C(c1ccccc1)C1=C(N2)c2ccccc2C1=O (stereo not given)	61.8	.	.	.	.	.	26.6
COC(=O)CCN(Cc1cccc(OC)c1OC)S(=O)(=O)c1ccccc1Br	.	.	/	/	.	/	/
CNC(=O)CN(CCN(CCN(CC(=O)O)CC(=O)NC)CC(=O)O)CC(=O)O	/	/	/	/	.	/	/
Cc1ccc2c(C)c(C(=O)Nc3ccc(S(=O)(=O)Nc4onc(C)c4C)cc3)oc2c1	79	.	.	.	.	74	40
Cn1cncc1C#Cc1ccc2cc(C(C)(C)O)oc(=O)c2c1	.	.	.	.	.	/	/
Cc1ccccc1S(=O)(=O)NC(=O)C1(C)CCN1C(=O)CCc1ccc(Cl)cc1Cl (stereo not given)	44	.	/	.	.	.	6.1
CC(C)NC(=O)N(C)C[C@H]1Oc2c(NC(=O)Nc3ccccc3)cccc2C(=O)N([C@H](C)CO)C[C@@H]1C	.	.	/	.	.	/	/
Cc1ccc(N=C2NC(=O)/C(=C\c3ccco3)S2)cc1	42	.	.	.	.	.	15
Cc1cc(C(C#N)c2ccc(Cl)cc2)c(Cl)cc1NC(=O)c1cc(I)cc(I)c1O (stereo not given)	73	.	.	101	.	93	78
CN1CCN([C@@H]2CS(=O)(=O)N[C@H]2COCc2ccccc2)CC1	.	.	/	.	.	/	/
CC1=CC(c2ccc(Cl)cc2)n2nc(NS(=O)(=O)c3ccc(C)cc3)nc2N1 (stereo not given)	47	.	.	.	.	52	17
CC1CCN(C(=O)c2[nH]cnc2C(=O)Nc2ccccc2F)CC1	.	.	/	.	.	/	/
COc1ccc(Sc2ccc(/C=C3\C(=O)NN(c4ccccc4)C3=O)o2)cc1	.	.	.	.	.	/	/
COc1cc(C2C=C(C34CC5CC(CC(C5)C3)C4)NC(=S)N2)cc(OC)c1OC (stereo not given)	.	.	.	.	.	/	/
Cc1cccc(-n2ccc(=O)c(C(=O)Nc3ccc(S(=O)(=O)Nc4onc(C)c4C)cc3)n2)c1	39	.	.	.	.	43	12
COc1ccc(Cl)cc1C(=O)NC1CC(C)(C)NC(C)(C)C1	.	.	/	.	.	/	/
C[C@@H]1CN([C@@H](C)CO)C(=O)c2cc(Br)cnc2O[C@@H]1CN(C)C(=O)c1ccc(F)cc1	.	.	/	/	.	/	/
COc1ccc(Cc2nnc(NC(=O)Nc3cccc(OC)c3)s2)cc1	42	.	.	.	.	40	17
CCOC(=O)c1c(NC(=O)c2ccccc2C(=O)O)sc2c1CCC2	47	.	.	.	.	.	7.3
CCN(CC)c1ccc2cc(C(N)=O)c(=O)oc2c1	.	.	.	.	.	/	/
CCCc1cc(=O)[nH]c(Nc2ccc(Cl)cc2)n1	41	.	.	.	.	.	10
COc1cc(NC(=O)CSc2ncnc3sc4c(c23)CCCC4)c(C(=O)O)cc1OC	67.2	.	.	.	.	52.5	17.4
